High-throughput results from PubChem.
Scp1 inh: Scp-1 (human) phosphatase inhibition. Q9GZU7. Recombinant Scp1, phosphopeptide, malachite green phosphate absorbance. inhibition, % at 20 µM. 0.88% of 340,000 active. AID 493091;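 active means inhibition above about 50% at 20 µM, limit read from the data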;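 further: plate controls were DMSO wells with enzyme for no effect and wells lacking enzyme for full effect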
Target sequence (Q9GZU7 76-261 limits assumed): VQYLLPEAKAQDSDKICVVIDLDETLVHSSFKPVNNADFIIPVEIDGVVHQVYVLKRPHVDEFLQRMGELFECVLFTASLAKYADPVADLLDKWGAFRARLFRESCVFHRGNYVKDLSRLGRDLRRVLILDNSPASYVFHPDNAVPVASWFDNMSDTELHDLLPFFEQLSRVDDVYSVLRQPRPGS
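Test system: SCP-1 catalytic domain; Buffer or medium: Acidic Tris acetate buffer with magnesium and detergent; Also added: Phosphorylated 17-residue peptide substrate; Compound: single 20 µM dose, 1% DMSO; Schedule: enzyme reaction 45 min at room temperature, colour 5 min, stabilisation 30 min; Signal: Phosphate-binding colour reagent, absorbance read at 630 nm.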
DNMT1 inh: DNMT1 (human) enzyme inhibition | 0.83% of 360,000 active | DNMT1 molecular beacon, Hinp1I cleavage, fluorescence | P26358 | inhibition (reported as % activation of signal), % at 10 µM | AID 588458; in the data active means inhibition above about 50%
SUMO1-SIM PPI: modulators of human SUMO1-mediated protein-protein interactions; P63165; SUMO1 binding to a labelled peptide, TR-FRET, 1 h; 0.33% of 360,000 active; inhibition, % at 20 µM; AID 602429; in the data active means inhibition above about 37%
Target sequence (P63165 whole entry, looked up): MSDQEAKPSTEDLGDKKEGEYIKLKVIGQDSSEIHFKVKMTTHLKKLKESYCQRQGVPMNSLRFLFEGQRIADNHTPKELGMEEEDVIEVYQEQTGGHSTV
LMPTP block: LMPTP (human) inhibition | AID 651560 | recombinant LMPTP-A, OMFP fluorogenic substrate, fluorescence intensity | 0.22% of 360,000 active | inhibition, % at 20 µM;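 active means compounds that cut the enzyme signal by at least half of the control window in the single-dose screen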;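 further: plate controls were DMSO wells with enzyme plus substrate for no effect and substrate without enzyme for full effect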
Target sequence (P24666 whole entry, looked up): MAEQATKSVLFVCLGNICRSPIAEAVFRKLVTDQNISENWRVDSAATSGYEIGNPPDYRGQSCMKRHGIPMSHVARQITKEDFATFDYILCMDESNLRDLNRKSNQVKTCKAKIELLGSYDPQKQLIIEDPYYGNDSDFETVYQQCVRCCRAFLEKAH
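Buffer or medium: Bis-Tris pH 6.0, DTT, detergent; Assay system: LMPTP-A enzyme; Quantity: 0.625 nM enzyme; Detection: endpoint fluorescence intensity; Times: 50 min dark incubation at room temperature; Controls: substrate-only low control, DMSO enzyme-plus-substrate high control; Doses: single 20 µM dose; Read-out: percent inhibition versus substrate-only and uninhibited controls; Reagent: 400 µM OMFP.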
NadD block: inhibitors of Staphylococcus aureus NadD; purified NadD enzyme, colorimetric absorbance read-out; 0.78% of 360,000 active; AID 602399; inhibition, % at 20 µM; in the data active means inhibition above about 26%
STEP block: inhibitors of human striatal-enriched phosphatase STEP | P54829 | recombinant STEP, OMFP fluorogenic substrate, fluorescence | inhibition, % at 20 µM | 0.25% of 360,000 active | AID 588621;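 active means inhibition at 20 µM, scaled per plate between control wells, above about 37%, limit read from the data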;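 further: 0% = DMSO with enzyme and substrate and 100% = substrate only without enzyme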
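Material: STEP (striatal-enriched tyrosine phosphatase) enzyme, cell-free | Medium: 50 mM Bis-Tris pH 6.0 with 2.5 mM DTT and 0.005% Tween 20 | Read-out: Percent inhibition scaled to no-enzyme and uninhibited-enzyme controls, plate-pattern corrected | Signal: Fluorescence read at 480 nm ex / 540 nm em | Times: 20 min reaction, room temperature, in the dark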
The depositor's hits bear a star; · = not tested or not shown. Hits are enriched below; roughly 2.4% of the tested compounds scored in any of these assays.

SMILES	Scp1 inh	DNMT1 inh	SUMO1-SIM PPI	LMPTP block	NadD block	STEP block
c1ccc(CSc2ccc3nnc(-c4cccnc4)n3n2)cc1	-4.4	2.6	-13.0	-1.8	-1.6	1.4
CCCCC(CC)CN=C(N)NC(N)=NCCCCCCN=C(N)NC(N)=NCC(CC)CCCC (centres undefined)	-11.7	-85.6	86.0*	0.7	15.0	6.9
O=C(N/N=C\C=C\c1ccc([N+](=O)[O-])o1)c1cccs1	57.4*	80.6*	8.7	5.9	-6.9	12.3
Oc1ccc(C[C@H]2CN([C@@H](Cc3ccccc3)CN3CCC[C@@H]3CN3C(=S)NC[C@@H]3Cc3ccccc3)C(=S)N2CC2CCCCC2)cc1	·	-8.1	10.2	5.9	21.7	8.1
Cc1ccccc1Cn1c(CN2CCc3ccccc3C2)nc2c1c(=O)n(C)c(=O)n2C	-2.6	-10.1	1.4	-0.9	4.4	1.9
COCCNc1nc(NCc2cc(-c3ccc(OC)cc3)no2)c2sccc2n1	·	-6.5	7.2	56.6*	3.4	1.7
O=C(CSC(=S)N1CCCCC1)Nc1nc(-c2ccccc2)c(-c2ccccc2)o1	1.1	4.2	50.5*	2.7	16.3	3.1
Cc1ncc(S(=O)(=O)C(C)(C)C)c(N)n1	6.5	1.4	0.5	0.0	-4.5	3.0
Cc1cccc2nc(-c3ccccc3)nc(N[C@@H](CO)c3ccccc3)c12	-10.7	-13.3	-3.2	54.5*	2.1	1.8
O=c1c2ccccc2sn1-c1cc(S(=O)(=O)N2CCOCC2)ccc1N1CCOCC1	94.1*	-2.2	4.7	-1.3	8.7	8.5
COc1cc(CCC(=O)Nc2ccc(S(=O)(=O)N3CCOCC3)cc2)cc(OC)c1OC	-3.3	3.8	0.6	-0.1	-2.3	-1.1
Cc1oc(-c2cc(F)ccc2F)nc1CN1CCN(c2cnccn2)CC1	4.2	-4.2	43.8*	0.2	-2.5	-0.7
Cc1nn(-c2ccccc2)c(N2CCCC2)c1/C=N/NC(=O)c1cc2ccccc2cc1O	-10.1	-23.5	5.0	0.5	38.8*	-0.6
COc1cccc(-c2ccc(NC(=O)C3CCCN(Cc4ccc(CO)o4)C3)cc2)c1 (centres undefined)	-0.1	-9.4	0.0	3.7	-3.5	3.2
COC(=O)CCC(=O)Nc1c(C)n(C)n(-c2ccccc2)c1=O	-0.8	3.7	-2.4	0.1	1.0	-0.2
O=C(C1=C(O)C(=O)N(CCN2CCOCC2)C1c1ccccn1)c1cccs1 (centres undefined)	3.2	-6.2	-7.6	-3.6	3.7	9.7
COC(=O)C1=C(C)NC(=O)/C1=C\c1cc(C)n(-c2cccc(C)c2)c1C	-3.0	-17.6	-2.7	1.2	32.3*	1.3
O=C(N/C=C/c1ccco1)NCc1ccccc1	41.0	60.5*	4.9	4.2	0.7	6.3
Cc1ccc(-n2c(N)c(C(=O)N3CCN(C)CC3)sc2=S)cc1	-8.0	-4.8	-15.3	-1.2	-7.4	95.6*
CN(C)CCCN=c1cc(-c2ccccc2)oc2ccc(Cl)cc12	-4.6	52.3*	-4.6	-5.6	-15.6	0.2
Cc1sc2c(c1C)C(O)=C(C(=O)Nc1ccccc1)S(=O)(=O)N2C	-7.2	0.5	2.6	-1.2	-3.6	2.1
N#Cc1ccc(-c2csc(NC(=O)c3ccc(N4C(=O)CCC4=O)cc3)n2)cc1	-5.2	-3.8	-15.6	0.3	0.9	1.8
CCN(CC)c1ccc(NC(=O)CSc2nc(C)cc(=O)[nH]2)cc1	2.9	-4.8	0.8	-1.5	-0.9	-1.4
CCOC(=O)Cc1csc(NC(=O)c2cc(=O)c3ccccc3o2)n1	0.2	13.6	-8.8	1.4	-1.0	-0.3
Oc1[nH]c2ccccc2c1N=Nc1ccccc1	-5.2	-1.7	-6.2	1.9	-4.6	-3.7
Oc1ccc(/C=N/Nc2ncnc3c2ncn3Cc2ccccc2)cc1O	-2.7	2.4	4.7	8.7	38.8*	1.3
O=C(CC(=O)Nc1nc(C23CC4CC(CC(C4)C2)C3)cs1)NCCO	-9.8	1.1	0.3	-0.1	-4.5	1.8
CCCC1=C/C(=C/c2ccc(-c3ccccc3OC)o2)C(=O)O1	-11.2	12.0	0.1	1.6	39.8*	1.4
Cc1cc(/C=C2\SC(=S)NC2=O)c(C)n1-c1cccc(O)c1	-5.2	-0.8	3.9	4.9	30.2*	-6.8
